Measurements collected from several papers.
Lines come from different studies, so protocols differ.
Observed: cell growth or viability

| SMILES | cell line | method | tested at | time | setting | measurement | value |
| --- | --- | --- | --- | --- | --- | --- | --- |
| Cc1ccc2c(CNCC3(N4CCCC4)COC3)c[nH]c2c1 | T98G | – | 30 µM | 48 h | – | viability | 98.5% |
| Cc1cccc(-n2ncc(Cl)c(Cl)c2=O)c1 | NCI-H1975 | resazurin | – | 96 h | – | IC50 | 0.14 µM |
| CCCCCCCSc1ccc(CC(C)NCC(O)c2cccc(Cl)c2)cc1 (stereo not drawn) | HEK293 | – | – | – | – | IC50 | > 10 µM |
| N.N.[Cl][Pt][Cl] | NCI-H1975 | MTT | – | 72 h | – | IC50 | 6 µM |
| N.N.[Cl][Pt][Cl] | SK-MEL-28 | resazurin | – | – | dark | EC50 | 3.38 µM |
| N.N.[Cl][Pt][Cl] | HEK293 | MTT | – | 72 h | – | IC50 | 28.4 µM |
| CNCCN(C)C(=O)Oc1c(Cl)c(C)nc(C)c1-c1ccc(Oc2ccc(OC(F)(F)F)cc2)cc1 | HEK293 | – | – | – | – | IC50 | > 10 µM |
| Cc1cccc2[nH]cc(CNCC3(N4CCCC4)COC3)c12 | T98G | – | 30 µM | 48 h | – | viability | 60.1% |
| Cc1cc(O)cc2c(C3CCN(CC4CCN(C(=O)/C=C/c5ccc(Cl)c(Cl)c5)CC4)CC3)c[nH]c12 | HEK293 | – | – | – | – | IC50 | > 10 µM |
| Cc1cccc(-c2cccc(C)n2)n1.Cc1cccc(-c2cccc(C)n2)n1.F[P-](F)(F)(F)(F)F.F[P-](F)(F)(F)(F)F.[Ru+2].c1ccc2cc(-c3nc4c5cccnc5c5ncccc5c4[nH]3)ccc2c1 | SK-MEL-28 | resazurin | – | – | dark | EC50 | 31.8 µM |
| Cc1c(C)c2c(c(C)c1O)CC[C@](C)(C(=O)NC1CCC(CN3CCC(c4c[nH]c5ccccc45)CC3)CC1)O2 (stereo partly drawn) | HEK293 | – | – | – | – | IC50 | > 10 µM |
| O=S(=O)([O-])C(F)(F)F.OCc1ccnc(-c2cc(CO)ccn2)c1.[Ru+2].c1cc[cH-]c1.c1ccc(P(c2ccccc2)c2ccccc2)cc1 | HEK293 | MTT | – | 48 h | – | IC50 | 6.7 µM |
